Key:
[1] = molecular target: T1, C-C chemokine receptor type 5 (Homo sapiens, UniProt P51681); assay: Inhibitory activity against human CC chemokine receptor 5
Outline: (§1)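 Displacement of [125I]-labeled MIP-1α from human CCR5 on CHO cell membranes, described as a GP120-membrane-based assay. IC50 values are averages of triplicate measurements, with a standard compound run to check variability between assays. Single-point lines are percent inhibition at 2 μM.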
Target sequence in this assay (P51681 whole entry): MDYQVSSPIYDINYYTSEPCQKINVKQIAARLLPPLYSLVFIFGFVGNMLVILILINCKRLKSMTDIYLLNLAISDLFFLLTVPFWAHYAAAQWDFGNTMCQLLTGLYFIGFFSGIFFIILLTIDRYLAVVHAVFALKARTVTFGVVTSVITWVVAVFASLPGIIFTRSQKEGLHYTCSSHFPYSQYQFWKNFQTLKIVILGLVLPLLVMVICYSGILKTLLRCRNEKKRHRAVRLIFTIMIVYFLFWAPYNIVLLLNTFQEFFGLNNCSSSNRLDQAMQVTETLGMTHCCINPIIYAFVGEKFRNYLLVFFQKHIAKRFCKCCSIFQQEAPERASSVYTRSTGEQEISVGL

[2] = Oral bioavailability in rat; type: ADME, organism-based; conditions: in vivo
[3] = tested on: Human immunodeficiency virus 1; assay: (§2) In vitro antiviral activity against HIV-1 infected HeLa cells; type: functional; conditions: Human immunodeficiency virus 1, HeLa
Outline: (§3)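 Cell-culture HIV-1 infectivity assay in HeLa cells. Read-out is the IC90, with the IC50 given for some entries.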

[4] = Plasma clearance in rat; type: ADME, organism-based; conditions: read-out: Clp
Rattus norvegicus = assay: Area under curve in rat after p.o. administration; type: ADME, organism-based; conditions: in vivo, po
[5] = molecular target: T1, C-C chemokine receptor type 5; assay: Inhibition of human C-C chemokine receptor 5 by displacement of [125I]-labeled MIP-1alpha from CHO cell membranes
Target sequence in this assay (P51681 whole entry): as above

[6] = Hafl life rat; type: ADME, organism-based; conditions: in vivo
[7] = molecular target: T1, C-C chemokine receptor type 5; assay: Inhibitory activity against human Chemokine receptor 5 at 2 uM concentration; outline: as §1
Target sequence in this assay (P51681 whole entry, looked up): as the sequence (P51681 whole entry) above

[8] = tested on: Human immunodeficiency virus 1; assay: Concentration required for anti viral activity against BAL-1 strain of HIV-1 was determined using peripheral blood mononuclear cells; type: functional
Outline: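 Seven-day in vitro infectivity assay in peripheral blood mononuclear cells infected with the HIV-1 BAL-1 strain. Read-out is the IC95.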

HeLa [9] = assay: In vitro antiviral activity against HIV-1 infected HeLa cells when co-administered with compound 8f; type: functional; conditions: Homo sapiens; outline: as §3
[10] = molecular target: T1, C-C chemokine receptor type 5; assay: Inhibitory activity against human Chemokine receptor 5 when co-administered with compound 8f; outline: as §1
Target sequence in this assay (P51681 whole entry): as above

[11] = molecular target: T1, C-C chemokine receptor type 5; assay: Inhibitory activity against human […] chemokine receptor 5 when co-administered with compound 8g
Target sequence in this assay (P51681 whole entry): as above

HeLa [12] = assay: In vitro antiviral activity against HIV-1 infected HeLa cells when co-administered with compound 8g; type: functional; conditions: Homo sapiens; outline: as §3
HeLa [13] = assay: In vitro antiviral activity against HIV-1 infected HeLa cells from GP120-membrane-based assay; type: functional; conditions: Homo sapiens; outline: as §3
HeLa [14] = assay: as §2; type: functional, cell-based; conditions: Homo sapiens; outline: as §3
[15] = Hafl life in rat; type: ADME, organism-based; conditions: in vivo
[16] = molecular target: T1, C-C chemokine receptor type 5; assay: Inhibitory concentration to displace [125I]-MIP-1 alpha from CX3C chemokine receptor 5; outline: as §1
Target sequence in this assay (P51681 whole entry): as above

[17] = molecular target: T1, C-C chemokine receptor type 5; assay: Inhibitory concentration to displace [125I]-MIP-1 alpha from human […] chemokine receptor 5 expressed in CHO cell; type: cell-based; outline: as §1
Target sequence in this assay (P51681 whole entry): as above

Structure (SMILES) | IC50 [1] | IC90 [3] | other results
O=C(O)[C@@H](C1CCCCC1)N1C[C@H](CN2CCC(c3oncc3Cc3ccccc3)CC2)[C@@H](c2ccccc2)C1 | 0.8 nM | 0.4 nM | bioavailability [2]: 5.9%; clearance [4]: 67 mL/min/kg; AUC N (Rattus norvegicus): 0.03 uM hr dose-1
CCCn1nc(Cc2ccccc2)cc1C1CCN(C[C@H]2CN([C@@H](C(=O)O)C3CCCCC3)C[C@@H]2c2ccccc2)CC1 | 4.6 nM | 1.2 nM | –
O=C(O)[C@@H](C1CCCCC1)N1C[C@H](CN2CCC(c3n[nH]cc3C3(c4ccccc4)CC3)CC2)[C@@H](c2ccccc2)C1 | 4.4 nM | > 300 nM | –
CCn1cc(Cc2ccccc2)c(C2CCN(C[C@H]3CN([C@@H](C(=O)O)C4CCCCC4)C[C@@H]3c3ccccc3)CC2)n1 | 20 nM | > 300 nM | –
CCn1nc(CCc2ccccc2)cc1C1CCN(C[C@H]2CN([C@@H](C(=O)O)C3CCCCC3)C[C@@H]2c2cccc(F)c2)CC1 | – | 11 nM | bioavailability [2]: 3.2%; IC50 [5]: 2.2 nM; clearance [4]: 72 mL/min/kg; half-life [6]: 27 min; AUC N (Rattus norvegicus): 0.01 uM hr dose-1
Cc1cc(-c2ccccc2)n(C2CCN(C[C@H]3CN([C@@H](C(=O)O)C4CCCCC4)C[C@@H]3c3ccccc3)CC2)n1 | – | – | inhibition [7]: 65%
CCCCn1nc(Cc2ccccc2)cc1C1CCN(C[C@H]2CN([C@@H](C(=O)O)C3CCCCC3)C[C@@H]2c2ccccc2)CC1 | 3 nM | 11 nM | –
CCN(C(=O)OCc1ccccc1)C1CCN(CC[C@H](CN(C)S(=O)(=O)c2ccccc2)c2cccc(Cl)c2)CC1 | – | – | IC50 [5]: 2.4 nM; IC95 [8]: 13 nM
CCc1cc(Cc2ccccc2)n(C2CCN(C[C@H]3CN([C@@H](C(=O)O)C4CCCCC4)C[C@@H]3c3ccccc3)CC2)n1 | – | – | IC90 (HeLa [9]): > 300 nM; IC50 [10]: 78 nM
O=C(O)[C@@H](C1CCCCC1)N1C[C@H](CN2CCC(c3nocc3Cc3ccccc3)CC2)[C@@H](c2ccccc2)C1 | 1.2 nM | 3.7 nM | –
CCn1nc(-c2cccc3ccccc23)cc1C1CCN(C[C@H]2CN([C@@H](C(=O)O)C3CCCCC3)C[C@@H]2c2cccc(F)c2)CC1 | – | – | IC50 [5]: 16 nM
O=C(O)Cn1nc(Cc2ccccc2)cc1C1CCN(C[C@H]2CN([C@@H](C(=O)O)C3CCCCC3)C[C@@H]2c2ccccc2)CC1 | 33 nM | – | –
CCn1ncc(C(=O)c2ccccc2)c1C1CCN(C[C@H]2CN([C@@H](C(=O)O)C3CCCCC3)C[C@@H]2c2ccccc2)CC1 | 23 nM | – | –
CCc1cc(CCc2ccccc2)nn1C1CCN(C[C@H]2CN([C@@H](C(=O)O)C3CCCCC3)C[C@@H]2c2ccccc2)CC1 | – | – | IC50 [11]: 105 nM; IC90 (HeLa [12]): > 300 nM
O=C(O)[C@@H](C1CCCCC1)N1C[C@H](CN2CCC(c3cc(Cc4ccccc4)nn3CC(F)(F)F)CC2)[C@@H](c2ccccc2)C1 | 4.8 nM | 33 nM | –
O=C(O)[C@@H](C1CCCCC1)N1C[C@H](CN2CCC(c3cc(-c4ccc(Cl)cc4Cl)[nH]n3)CC2)[C@@H](c2cccc(F)c2)C1 | – | > 300 nM | IC50 [5]: 9 nM
CCn1ncc(Cc2ccccc2)c1C1CCN(C[C@H]2CN([C@@H](C(=O)O)C3CCCCC3)C[C@@H]2c2ccccc2)CC1 | 3 nM | 3.7 nM | IC90 (HeLa [13]): 10 nM
Cn1cc(CCc2ccccc2)c(C2CCN(C[C@H]3CN([C@@H](C(=O)O)C4CCCCC4)C[C@@H]3c3ccccc3)CC2)n1 | – | – | IC50 [5]: 23 nM
O=C(O)[C@@H](C1CCCCC1)N1C[C@H](CN2CCC(CCCc3ccccc3)CC2)[C@@H](c2ccccc2)C1 | – | – | IC50 [5]: 0.2 nM; IC95 [8]: 93 nM
N#Cc1ccc(-c2cc(C3CCN(C[C@H]4CN([C@@H](C(=O)O)C5CCCCC5)C[C@@H]4c4ccccc4)CC3)n[nH]2)cc1 | – | > 300 nM | IC50 [5]: 7.5 nM; IC50 (HeLa [14]): 100 nM
COc1ccc(-c2cc(C3CCN(C[C@H]4CN([C@@H](C(=O)O)C5CCCCC5)C[C@@H]4c4cccc(F)c4)CC3)[nH]n2)cc1 | – | > 300 nM | IC50 [5]: 12 nM
CCn1nc(-c2ccc(C#N)cc2)cc1C1CCN(C[C@H]2CN([C@@H](C(=O)O)C3CCCCC3)C[C@@H]2c2ccccc2)CC1 | 16 nM | > 300 nM | IC50 (HeLa [14]): 33 nM
O=C(O)[C@@H](C1CCCCC1)N1C[C@H](CN2CCC(c3cc(Cc4ccccc4)n[nH]3)CC2)[C@@H](c2ccccc2)C1 | 2.2 nM | 0.4 nM | –

Structure (SMILES) | IC50 [1] | IC90 [3] | other results
CCc1cc(CCc2ccccc2)n(C2CCN(C[C@H]3CN([C@@H](C(=O)O)C4CCCCC4)C[C@@H]3c3ccccc3)CC2)n1 | – | – | inhibition [7]: 82%
CCCn1ncc(CCc2ccccc2)c1C1CCN(C[C@H]2CN([C@@H](C(=O)O)C3CCCCC3)C[C@@H]2c2ccccc2)CC1 | – | 11 nM | IC50 [5]: 0.6 nM
CCn1nc(C2CCN(C[C@H]3CN([C@@H](C(=O)O)C4CCCCC4)C[C@@H]3c3ccccc3)CC2)cc1Cc1ccccc1 | 76 nM | > 300 nM | –
O=C(c1ccccc1)c1c[nH]nc1C1CCN(C[C@H]2CN([C@@H](C(=O)O)C3CCCCC3)C[C@@H]2c2ccccc2)CC1 | 41 nM | – | –
CC(C)(c1ccccc1)c1cn[nH]c1C1CCN(C[C@H]2CN([C@@H](C(=O)O)C3CCCCC3)C[C@@H]2c2ccccc2)CC1 | 11.5 nM | – | –
O=C(O)[C@@H](C1CCCCC1)N1C[C@H](CN2CCC(c3n[nH]cc3C(F)(F)c3ccccc3)CC2)[C@@H](c2ccccc2)C1 | 2.1 nM | 300 nM | –
CCn1ncc(C2(c3ccccc3)CC2)c1C1CCN(C[C@H]2CN([C@@H](C(=O)O)C3CCCCC3)C[C@@H]2c2ccccc2)CC1 | 11 nM | – | –
CCCn1cc(CCc2ccccc2)c(C2CCN(C[C@H]3CN([C@@H](C(=O)O)C4CCCCC4)C[C@@H]3c3ccccc3)CC2)n1 | – | – | IC50 [5]: 9 nM
CCn1cc(CCc2ccccc2)c(C2CCN(C[C@H]3CN([C@@H](C(=O)O)C4CCCCC4)C[C@@H]3c3ccccc3)CC2)n1 | 2.3 nM | 300 nM | –
O=C(O)[C@@H](C1CCCCC1)N1C[C@H](CN2CCC(c3[nH]ncc3Cc3ccccc3)CC2)[C@@H](c2ccccc2)C1 | 4.8 nM | 100 nM | –
CCn1ncc(C(C)(C)c2ccccc2)c1C1CCN(C[C@H]2CN([C@@H](C(=O)O)C3CCCCC3)C[C@@H]2c2ccccc2)CC1 | 6.9 nM | 300 nM | –
Cc1cc(-c2ccccc2)nn1C1CCN(C[C@H]2CN([C@@H](C(=O)O)C3CCCCC3)C[C@@H]2c2ccccc2)CC1 | – | – | inhibition [7]: 79%
Cn1ncc(CCc2ccccc2)c1C1CCN(C[C@H]2CN([C@@H](C(=O)O)C3CCCCC3)C[C@@H]2c2ccccc2)CC1 | – | 3.7 nM | IC50 [5]: 1 nM
CCn1nc(-c2ccc(CN)cc2)cc1C1CCN(C[C@H]2CN([C@@H](C(=O)O)C3CCCCC3)C[C@@H]2c2ccccc2)CC1 | 112 nM | – | –
O=C(O)[C@@H](C1CCCCC1)N1C[C@H](CN2CCC(c3cc(-c4cccc5ccccc45)[nH]n3)CC2)[C@@H](c2ccccc2)C1 | – | > 300 nM | IC50 [5]: 7.5 nM
Cn1nc(Cc2ccccc2)cc1C1CCN(C[C@H]2CN([C@@H](C(=O)O)C3CCCCC3)C[C@@H]2c2ccccc2)CC1 | 4.2 nM | 3.7 nM | –
CCn1nc(Cc2ccccc2)cc1C1CCN(C[C@H]2CN([C@@H](C(=O)O)C3CCCCC3)C[C@@H]2c2ccccc2)CC1 | – | 0.4 nM | bioavailability [2]: 4.1%; half-life [15]: 49.2 min; IC50 [16]: 2.1 nM; clearance [4]: 64 mL/min/kg; AUC N (Rattus norvegicus): 0.02 uM hr dose-1; IC50 [17]: 1.2 nM
O=C(O)[C@@H](C1CCCCC1)N1C[C@H](CN2CCC(c3cc(-c4ccc(Cl)cc4)n[nH]3)CC2)[C@@H](c2cccc(F)c2)C1 | – | > 300 nM | IC50 [5]: 4 nM
O=C(O)[C@@H](C1CCCCC1)N1C[C@H](CN2CCC(c3n[nH]cc3CCc3ccccc3)CC2)[C@@H](c2ccccc2)C1 | 1.2 nM | 33 nM | –
CCn1nc(-c2ccccc2)cc1C1CCN(C[C@H]2CN([C@@H](C(=O)O)C3CCCCC3)C[C@@H]2c2ccccc2)CC1 | 22 nM | > 300 nM | bioavailability [2]: 21%; clearance [4]: 3.8 mL/min/kg; half-life [6]: 90 min; IC50 (HeLa [14]): 100 nM; AUC N (Rattus norvegicus): 1.7 uM hr dose-1
CCOC(=O)Cn1nc(Cc2ccccc2)cc1C1CCN(C[C@H]2CN([C@@H](C(=O)O)C3CCCCC3)C[C@@H]2c2ccccc2)CC1 | 9 nM | 11 nM | –
CCn1ncc(CCc2ccccc2)c1C1CCN(C[C@H]2CN([C@@H](C(=O)O)C3CCCCC3)C[C@@H]2c2ccccc2)CC1 | 0.6 nM | 0.4 nM | bioavailability [2]: 2.6%; clearance [4]: 79 mL/min/kg; AUC N (Rattus norvegicus): 0.01 uM hr dose-1
